According to PubChem BioAssay AID652000 (Sanford-Burnham Center for Chemical Genomics, 2013):
Fewer than 10 of roughly 2,400 compounds were called active. Not all results are given here. Values without a mark were called inactive.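 How the source made its calls: active means activation of at least 50%; inactive means the rest.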

What follows are molecules tested against G-protein coupled receptor 183 (Homo sapiens) (UniProt P32249) (assay: EBI2 receptor activation without oxysterol – cell-based, single concentration, agonist mode, luminescence, counter-screen for EBI2 antagonist project, confirmation (AID 652000)). Details: EBI2-expressing cells, 60 min, at 5 µM, stronger effect = higher value, 0% vehicle, 100% 7α,25-dihydroxycholesterol control.
Sequence of G-protein coupled receptor 183 (Homo sapiens) (P32249 whole entry, looked up): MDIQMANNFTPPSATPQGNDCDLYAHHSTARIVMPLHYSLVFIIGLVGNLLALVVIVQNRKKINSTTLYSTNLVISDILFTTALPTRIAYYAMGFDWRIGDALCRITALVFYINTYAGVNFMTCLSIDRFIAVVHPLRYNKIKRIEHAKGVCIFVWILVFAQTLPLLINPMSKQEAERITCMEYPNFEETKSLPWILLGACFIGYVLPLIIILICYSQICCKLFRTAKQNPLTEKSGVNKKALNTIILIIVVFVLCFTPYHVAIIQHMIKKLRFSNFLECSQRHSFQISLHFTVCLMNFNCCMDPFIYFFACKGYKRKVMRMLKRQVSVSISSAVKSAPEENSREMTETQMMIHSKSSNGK
In short: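 System: beta-arrestin reporter cell line; reagent: test wells without oxysterol; dosing: one dose from 10 mM stock, 2.5 nL; times: 37°C overnight seeding and 60-min compound, 25°C dark 60-min detection; signal: luminescence after adding detection reagent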

Row | Structure (SMILES) | activation [%]
1 | O=C(NCc1ccc(Cl)cc1)C1CCN(S(=O)(=O)c2cccs2)CC1 | 0.21
2 | O=C(CCNS(=O)(=O)c1ccccc1)NCCSc1ccc(Br)cc1 | -1.84
3 | Cc1ccc(O/C=C2\OC(=O)c3ccccc32)cc1 | -0.84
4 | O=C(COc1ccc2ccccc2c1)N1CCN(C(=O)c2cccs2)CC1 | 0.16
5 | COc1ccc(/C=C/C(=O)c2ccc(OC)cc2O)cc1 | -0.61
6 | Fc1ccc(N2CCN(Cc3cnc(Oc4ccc(Br)cc4)s3)CC2)cc1 | 1.8
7 | CCOC(=O)N1CCN(C(=O)COc2ccc(Cl)cc2C)CC1 | 0.57
8 | CN(Cc1ccc(F)cc1)C(=O)COc1ccc2ccccc2c1 | 0.62
9 | Cc1ccc(S(=O)(=O)N2CCN(C(=O)CSc3cc(C)ccc3C)CC2)c(C)c1 | 1.03
10 | Cc1ccc2oc(=O)c3cnn(CC(=O)N(Cc4ccco4)C4CCCCC4)c3c2c1 | -0.75
11 | Cc1cc(C)cc(Oc2nc3c(C)cccn3c(=O)c2/C=C(\C#N)C(=O)NC2CCS(=O)(=O)C2)c1 (stereo unspecified) | -1.11
12 | Cc1cc(Cl)c2oc(C(=O)N3CCC(O)(c4ccccc4)CC3)c(C)c2c1 | -0.43
13 | COc1ccc(CNC(=O)CN(c2ccc(OC)c(Cl)c2)S(=O)(=O)c2ccc(C)cc2)cc1 | -1.61
14 | Cc1ccc(N2CC(C(=O)Nc3ccc(S(=O)(=O)N4CCCC4)cc3)CC2=O)cc1C (stereo unspecified) | 1.21
15 | O=C(C(c1ccccc1)c1ccccc1)N1CCN(CC(O)COc2ccccc2)CC1 (stereo unspecified) | -0.02
16 | O=C(CC(c1ccccc1)c1ccccc1)NCC(O)c1ccc([N+](=O)[O-])cc1 (stereo unspecified) | -0.61
17 | Cc1ccc(S(=O)(=O)N2CCN(CC(=O)N/N=C/c3ccc(Br)s3)CC2)cc1 | 0.71
18 | N#CC(=C1CCCC1)c1nc(-c2ccc(Cl)cc2)cs1 | -0.93
19 | Cc1cc(OCC(=O)N2CCN(c3ncccn3)CC2)ccc1Cl | 1.39

Row | Structure (SMILES) | activation [%]
20 | O=C(/C=C/c1ccc(Cl)cc1)N1CCN(c2ccccc2[N+](=O)[O-])CC1 | 1.03
21 | O=C(Nc1ncc2c(n1)CC(c1ccco1)CC2=O)c1ccc(Cl)cc1 (stereo unspecified) | 1.34
22 | CCOc1ccc(CCN2C(=S)N([C@@H](CC(C)C)CN3CCC[C@@H]3CN3C(=S)NC[C@@H]3Cc3ccc(O)cc3)C[C@@H]2Cc2ccc(O)cc2)cc1 | -0.93
23 | COc1ccc(OCC(=O)N2CCN(C(=O)COc3ccccc3)CC2)cc1 | -0.25
24 | O=C(NNC(=O)c1ccc2ccccc2c1)c1ccc(Cl)cc1 | 0.21
25 | COc1cccc(-c2cc(C(=O)N3CCN(c4ccccc4OC)CC3)no2)c1 | -0.66
26 | COc1ccc(-c2cc(C3CCN(c4ncccc4[N+](=O)[O-])CC3)[nH]n2)cc1 | -0.52
27 | FC(F)(F)Oc1ccccc1C(c1nnnn1C1CCCCC1)N1CCN(C/C=C/c2ccccc2)CC1 (stereo unspecified) | 2.25
28 | Cc1ccc(OCC(=O)N2CCN(C(=O)c3cccnc3)CC2)cc1 | 0.16
29 | CC1CCc2sc3nc(N4CCN(CCO)CC4)n4ncnc4c3c2C1 (stereo unspecified) | 1.12
30 | Cc1nc2ccc(C(=O)N3CCN(c4ccccc4)CC3)cc2s1 | -1.39
31 | Cc1cs/c(=N\N=C\c2ccc(O)cc2)n1Cc1ccco1 | -0.2
32 | CCOc1ccc(CN(Cc2ccco2)S(=O)(=O)c2ccc(-n3cnnn3)c(OC)c2)cc1 | 0.3
33 | Fc1ccccc1/C=N/Nc1cc(N2CCCCC2)ncn1 | -1.29
34 | CC(C)Cn1c(N2CCN(C(=O)/C=C/c3ccccc3)CC2)nc2ccccc21 | -1.2
35 | COc1cccc(NC(=O)Cn2c3ccccc3c3nc4n(c(=O)c32)CCS4)c1 | -1.89
36 | Cc1ccc(OCCNC(=O)CCNS(=O)(=O)c2ccc(Br)cc2)cc1 | -0.93
37 | CCN(CC(=O)NCc1cccs1)C(=O)/C=C/c1ccc(C)cc1 | 0.57
38 | Cc1cccc(N2CCN(C(=O)c3cc4c(=O)[nH]c5ccccc5c4n3C)CC2)c1C | 2.57

Row | Structure (SMILES) | activation [%]
39 | O=C(COc1ccc2c(c1)CCC2)N1CCN(c2ccc(F)cc2)CC1 | -1.43
40 | O=C(COc1ccc(Cl)cc1)N1CCN(c2cccc(C(F)(F)F)c2)CC1 | 1.62
41 | Cc1nc(-c2ccccc2)sc1C(=O)/C=C/c1ccccc1 | 1.39
42 | N#Cc1ccc(C(c2nnnn2CCc2ccccc2)N2CCCCCC2)cc1 (stereo unspecified) | 0.07
43 | COc1ccccc1N1CCN(C(=O)c2cc(=O)c3cc(C)ccc3o2)CC1 | 0.39
44 | O=C(c1cc2cc(F)ccc2[nH]1)N1CCN(c2ccc(F)cc2)CC1 | 1.94
45 | COc1ccc(NC(=O)N2CCC(Cc3ccccc3)CC2)cc1 | -0.34
46 | Cc1ccc(-c2nn(-c3ccccc3)cc2/C=C/C(=O)Nc2cccc(S(N)(=O)=O)c2)cc1 | 1.07
47 | Cc1cccc(NC(=O)CN2CCN(C(=O)C3CCN(C(=O)/C=C/c4ccccc4)CC3)CC2)c1C | -0.88
48 | Cc1ccc2oc(=O)c3cnn(CC(=O)N4CCCCCC4)c3c2c1 | -0.61
49 | CC(=O)c1nn(-c2ccc(C)cc2)cc1C(=O)c1cccc(Br)c1 | 1.07
50 | COc1ccc([C@H]2CC(=O)C=C(c3ccc(C)cc3)C2)cc1 | 1.12
51 | CCOc1ccc(C(C)=O)cc1COC(=O)c1cnc(Cl)c(Cl)c1 | -0.57
52 | O=C(c1cc2ccccc2s1)N1CCN(c2ccccn2)CC1 | -1.48
53 | CCC1Nc2ncnc(N3CCN(c4ccccc4)CC3)c2N(Cc2ccc(Cl)cc2)C1=O (stereo unspecified) | -4.52
54 | CC1(Cc2ccccc2C#N)C(=O)Nc2ccc(-c3ccc4[nH]ccc4c3)cc21 (stereo unspecified) | -0.66
55 | O=C(c1cc2ccccc2o1)N1CCN(S(=O)(=O)c2ccc(Cl)s2)CC1 | 0.16
56 | COc1ccc(Nc2cc(Sc3ccc(OC)cc3)ncn2)cc1 | -0.07
